Key:
[1] = tested on: HCT-116; assay: Cytotoxicity against human HCT-116 cells assessed as inhibition of cell growth measured after 72 hrs by CellTiter-Glo reagent based luminescence assay; assay type: functional; details: HCT-116, 72 h
Method in brief: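 Cells (HCT-116 in McCoy's 5A; U87-MG in DMEM 4.5 g/L glucose; all with 10% serum, 1% glutamine, 37 °C, 5% CO2) seeded at 3 × 10³/well, treated after 24 h with 10 final concentrations by serial dilution; vehicle controls. After 72 h, CellTiter-Glo luminescence; IC50 from four- or five-parameter logistic fit, triplicate, mean of three experiments.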

[2] = Drug metabolism in rat liver microsomes assessed as hydroxylated metabolite formation measured after 96 hrs by ESI-HRMS assay; assay type: ADME, Microsome
Method in brief: (§1)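 Compound at 100 μM final incubated at 37 °C with rat or human liver microsomes (1 mg/mL protein, 10 mM buffer pH 7.4) plus NADPH-generating system (0.6 mM NADPNa4, 6.4 mM glucose-6-phosphate, 2 U/mL G6PDH). After 96 h, ethyl acetate extraction and HPLC-MS/MS (positive ESI, m/z 150–450, collision-induced dissociation) to identify metabolites.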

[3] = Drug metabolism in rat liver microsomes assessed as O-demethylated metabolite formation measured after 96 hrs by ESI-HRMS assay; assay type: ADME, Microsome
Method in brief: (§2)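 Rat or human liver microsomes at 1 mg/mL final protein in 10 mM buffer, pH 7.4, prewarmed to 37 °C with an NADPH-generating system (0.6 mM NADP, 6.4 mM glucose-6-phosphate, 2 U/mL G6P dehydrogenase). Substrate 100 μM final; shaken at 37 °C. Triplicate aliquots taken at 0–96 h (up to 144 h), ethyl acetate quench with internal standard, then HPLC-MS/MS (positive ESI, m/z 150–450, CID).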

[4] = Drug metabolism in human liver microsomes assessed as hydroxylated metabolite formation measured after 96 hrs by ESI-HRMS assay; assay type: ADME, Microsome; method in brief: as §1
[5] = Drug metabolism in human liver microsomes assessed as O-demethylated metabolite formation measured after 96 hrs by ESI-HRMS assay; assay type: ADME, Microsome; method in brief: as §2
[6] = Metabolic stability in rat liver microsomes assessed as half life measured after 96 hrs by HPLC-MS/MS analysis; assay type: ADME, Microsome
Method in brief: (§3)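 Compound (100 μM final) incubated at 37 °C with rat or human liver microsomes (1 mg/mL protein, pH 7.4) and NADPH-generating system; triplicate aliquots at 0–144 h quenched with isoCA-4 internal standard and ethyl acetate, quantified by HPLC-MS/MS against calibration curves.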

[7] = Metabolic stability in human liver microsomes assessed as half life measured after 96 hrs by HPLC-MS/MS analysis; assay type: ADME, Microsome; method in brief: as §3
[8] = tested on: A549; assay: Cytotoxicity against human A549 cells assessed as inhibition of cell growth measured after 72 hrs by CellTiter-Glo reagent based luminescence assay; assay type: functional; details: A549, 72 h
Method in brief: (§4)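 Cells seeded at 3 × 10³/well and grown 24 h. A549, MDA-MB231, K562 and K562R (doxorubicin-resistant) were in RPMI 1640; MiaPaCa2 and HT29 in DMEM (4.5 g/L glucose); all media had 10% FCS and 1% glutamine, at 37 °C and 5% CO₂. Cells got 10 final concentrations by serial dilution, with vehicle controls, for 72 h. CellTiter-Glo luminescence was read after 15 min. Triplicate runs; IC50 from four- or five-parameter logistic fits.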

[9] = tested on: MDA-MB-231; assay: Cytotoxicity against human MDA-MB-231 cells assessed as inhibition of cell growth measured after 72 hrs by CellTiter-Glo reagent based luminescence assay; assay type: functional; details: MDA-MB-231, 72 h; method in brief: as §4
[10] = tested on: MIA PaCa-2; assay: Cytotoxicity against human MIA PaCa-2 cells assessed as inhibition of cell growth measured after 72 hrs by CellTiter-Glo reagent based luminescence assay; assay type: functional; details: MIA PaCa-2, 72 h; method in brief: as §4
[11] = tested on: HT-1080; assay: Cytotoxicity against human HT-1080 cells assessed as inhibition of cell growth measured after 72 hrs by CellTiter-Glo reagent based luminescence assay; assay type: functional; details: HT-1080, 72 h
[12] = tested on: K562; assay: Cytotoxicity against human K562 cells assessed as inhibition of cell growth measured after 72 hrs by CellTiter-Glo reagent based luminescence assay; assay type: functional; details: K562, 72 h; method in brief: as §4
[13] = tested on: K-562R; assay: Cytotoxicity against human K-562R cells assessed as inhibition of cell growth measured after 72 hrs by CellTiter-Glo reagent based luminescence assay; assay type: functional; method in brief: as §4
[14] = tested on: HT-29; assay: Cytotoxicity against human HT-29 cells assessed as inhibition of cell growth measured after 72 hrs by CellTiter-Glo reagent based luminescence assay; assay type: functional; details: HT-29, 72 h; method in brief: as §4

SMILES	IC50 [1] [nM]	further results
COc1cc(N(C)c2ccc3c(c2)cc2n3CCOC2)cc(OC)c1OC	29.2	
Cc1cc(N(C)c2ccc3c(c2)cc2ccccn23)c2ccccc2n1	78.4	
Cc1nc(N(C)c2ccc3c(c2)cc2n3CCOC2)c2ccccc2n1	10.4	
Cc1cc(N(C)c2ccc3c(c2)cc2n3CC=CC2)c2ccccc2n1	5.2	
C=C(c1cc(OC)c(OC)c(OC)c1)c1ccc2c(c1)cc(CO)n2C	2.12	
COc1cc(N(C)c2ccc3c(c2)cc2n3CC=CC2)cc(OC)c1OC	959	
Cc1nc(N(C)c2ccc3c(c2)cc2ccccn23)c2ccccc2n1	6.87	
C=C(c1ccc(OC)c(O)c1)c1cc(OC)c(OC)c(OC)c1	0.64	Drug metabolism [2]: Metabolite_Detected; Drug metabolism [3]: Metabolite_Detected; Drug metabolism [4]: Metabolite_Detected; Drug metabolism [5]: Metabolite_Detected; half-life [6]: 18 h; half-life [7]: 30 h; IC50 [8]: 52.7 nM; IC50 [9]: 1.98 nM; IC50 [10]: 3.01 nM; IC50 [11]: 0.91 nM; IC50 [12]: 4.26 nM; IC50 [13]: 5.13 nM; IC50 [14]: > 100 nM
Cc1cc(N(C)c2ccc3c(c2)cc(CO)n3C)c2ccccc2n1	16.4	
C=C(c1cc(OC)c(OC)c(OC)c1)c1ccc2c(c1)cc1ccccn12	213	
C=C(c1cc(OC)c(OC)c(OC)c1)c1ccc2c(c1)cc1n2CCOC1	23.5	
Cc1cc(N(C)c2ccc3c(c2)cc2n3CCOC2)c2ccccc2n1	3.22	
C=C(c1ccc2c(c1)cc1n2CC=CC1)c1cc(C)nc2ccccc12	25.7	
C=C(c1ccc2c(c1)cc1n2CCOC1)c1cc(C)nc2ccccc12	109	

From ChEMBL document CHEMBL5055628, “Anticancer properties of indole derivatives as IsoCombretastatin A-4 analogues” (Eur J Med Chem, 2021)
